ChEMBL document CHEMBL1833971, “Towards rational design of cannabinoid receptor 1 (CB1) antagonists for peripheral selectivity” (Bioorg Med Chem Lett, 2011)

Experiments:
Cannabinoid receptor 2 = Cannabinoid receptor 2 (Homo sapiens, UniProt P34972); test: Displacement of [3H]-CP55940 from human CB2 receptor expressed in CHO-K1 cells after 1 hr by liquid scintillation spectrometry; format: cell-based
In short: (§1)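 Membranes from CHO-K1 cells over-expressing CB1 or CB2 used for [3H]CP55940 displacement, giving Ki at each receptor. Selectivity taken as the comparison of the CB2 and CB1 Ki values.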

MDCK = test: Permeability from apical to basolateral side of MDR1 transfected MDCK cells at 3.16 uM after 1 hr by LC/MS analysis; format: ADME, cell-based, Canis lupus familiaris; conditions: dog
In short: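 MDCK-mdr1 cells grown on filters for 4 days to confluence. Compound added apically at 3.16 μM, incubated 1 hr at 37°C. Apical-to-basal transport quantified by mass spectrometry in MRM mode, tuned per compound by infusion.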

Cannabinoid receptor 1 [1] = target: T1, Cannabinoid receptor 1 (Homo sapiens, UniProt P21554); test: Displacement of [3H]-CP55940 from human CB1 receptor expressed in CHO-K1 cells after 1 hr by liquid scintillation spectrometry; format: cell-based
Cannabinoid receptor 1 [2] = target: T1, Cannabinoid receptor 1; test: Displacement of [3H]-SR141716A from human CB1 receptor expressed in CHO-K1 cells after 1 hr by liquid scintillation counting; format: cell-based
Cannabinoid receptor 1 [3] = target: T1, Cannabinoid receptor 1; test: Antagonist activity at human CB1 receptor transfected in CHO-K1 cells co-expressing G-alpha-q16 protein assessed as inhibition of G-alpha-q16 protein-mediated intracellular calcium mobilization; format: functional, cell-based
Homo sapiens = organism: Homo sapiens; test: Selectivity ratio of Ki for human CB2 receptor to Ki for human CB1 receptor; in short: as §1

Cannabinoid receptor 2, sequence (P34972 whole entry): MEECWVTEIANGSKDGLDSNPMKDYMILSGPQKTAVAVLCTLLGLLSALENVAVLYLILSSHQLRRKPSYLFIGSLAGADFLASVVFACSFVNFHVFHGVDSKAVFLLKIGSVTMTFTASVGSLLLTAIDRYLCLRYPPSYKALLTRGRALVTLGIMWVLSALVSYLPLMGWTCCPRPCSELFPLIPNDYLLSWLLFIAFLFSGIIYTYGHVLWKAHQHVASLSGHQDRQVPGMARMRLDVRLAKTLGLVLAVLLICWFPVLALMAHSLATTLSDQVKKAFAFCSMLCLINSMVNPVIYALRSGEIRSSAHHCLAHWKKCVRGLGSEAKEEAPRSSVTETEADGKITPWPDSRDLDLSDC
T1 sequence (P21554 whole entry): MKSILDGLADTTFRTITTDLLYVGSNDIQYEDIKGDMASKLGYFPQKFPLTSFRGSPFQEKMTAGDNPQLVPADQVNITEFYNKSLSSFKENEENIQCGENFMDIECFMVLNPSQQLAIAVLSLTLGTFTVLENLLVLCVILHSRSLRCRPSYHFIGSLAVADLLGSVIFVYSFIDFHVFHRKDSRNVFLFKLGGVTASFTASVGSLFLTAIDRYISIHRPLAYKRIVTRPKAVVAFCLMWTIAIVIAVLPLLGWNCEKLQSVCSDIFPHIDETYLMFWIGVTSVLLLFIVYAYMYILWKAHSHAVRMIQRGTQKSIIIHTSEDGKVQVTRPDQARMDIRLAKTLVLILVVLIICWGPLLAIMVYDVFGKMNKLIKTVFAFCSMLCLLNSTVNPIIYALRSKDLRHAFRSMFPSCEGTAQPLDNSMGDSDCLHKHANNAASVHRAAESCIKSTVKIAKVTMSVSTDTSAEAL

Ki (Cannabinoid receptor 2) | Ki (Cannabinoid receptor 1 [1]) | Ki (Cannabinoid receptor 1 [2]) | Ke (Cannabinoid receptor 1 [3]) | Ratio Ki (Homo sapiens) | SMILES | permeability (MDCK)
1790 nM |  |  |  |  | Cc1c(C(=O)NC[C@H]2CC[C@@H](CNS(N)(=O)=O)CC2)nn(-c2ccc(Cl)cc2Cl)c1-c1ccc(Cl)cc1 | < 1%
1010 nM | 49 nM | 20 nM | 0.304 µM | 21 | Cc1c(C(=O)NCCCCCCCNS(N)(=O)=O)nn(-c2ccc(Cl)cc2Cl)c1-c1ccc(Cl)cc1 | 
1740 nM | 56 nM | 13 nM |  | 31 | Cc1c(C(=O)Nc2ccncc2)nn(-c2ccc(Cl)cc2Cl)c1-c1ccc(Cl)cc1 | 
 |  |  | 2.93 µM |  | Cc1c(C(=O)NCc2ccc(CNS(C)(=O)=O)cc2)nn(-c2ccc(Cl)cc2Cl)c1-c1ccc(Cl)cc1 | 
 |  |  | 2.83 µM |  | Cc1c(C(=O)NCc2cccc(CNS(C)(=O)=O)c2)nn(-c2ccc(Cl)cc2Cl)c1-c1ccc(Cl)cc1 | 
 |  |  | 0.376 µM |  | Cc1c(C(=O)NCc2ccc(CNS(N)(=O)=O)cc2)nn(-c2ccc(Cl)cc2Cl)c1-c1ccc(Cl)cc1 | 
780 nM |  |  |  |  | Cc1c(C(=O)NCCCCCCCNS(C)(=O)=O)nn(-c2ccc(Cl)cc2Cl)c1-c1ccc(Cl)cc1 | 
2310 nM |  |  |  |  | Cc1c(C(=O)NCC2CCC(CNS(N)(=O)=O)CC2)nn(-c2ccc(Cl)cc2Cl)c1-c1ccc(Cl)cc1 (mixture of isomers) | 
 |  |  | 4.2 µM |  | Cc1c(C(=O)NCc2cccc(CNS(N)(=O)=O)c2)nn(-c2ccc(Cl)cc2Cl)c1-c1ccc(Cl)cc1 | 
 |  |  | 5.34 µM |  | Cc1c(C(=O)NCCCN(C)CCCNS(C)(=O)=O)nn(-c2ccc(Cl)cc2Cl)c1-c1ccc(Cl)cc1 | 
4520 nM | 294 nM | 61 nM | 1.39 µM | 15 | Cc1c(C(=O)Nc2cc[n+]([O-])cc2)nn(-c2ccc(Cl)cc2Cl)c1-c1ccc(Cl)cc1 | 
4010 nM | 102 nM | 26 nM |  | 39 | Cc1ccc(NC(=O)c2nn(-c3ccc(Cl)cc3Cl)c(-c3ccc(Cl)cc3)c2C)cn1 | 

SMILES | Ki (Cannabinoid receptor 2) | Ki (Cannabinoid receptor 1 [1]) | Ki (Cannabinoid receptor 1 [2]) | Ke (Cannabinoid receptor 1 [3]) | Ratio Ki (Homo sapiens) | permeability (MDCK)
Cc1c(C(=O)NCC2CCC(CNS(C)(=O)=O)CC2)nn(-c2ccc(Cl)cc2Cl)c1-c1ccc(Cl)cc1 (mixture of isomers) | 900 nM | 55 nM | 11 nM |  |  | 
Cc1c(C(=O)Nc2ccc(C)[n+](C)c2)nn(-c2ccc(Cl)cc2Cl)c1-c1ccc(Cl)cc1 | 2270 nM | 1700 nM | 786 nM |  | 1.3 | 
Cc1c(C(=O)NC[C@H]2CC[C@@H](CNS(C)(=O)=O)CC2)nn(-c2ccc(Cl)cc2Cl)c1-c1ccc(Cl)cc1 | 960 nM | 36 nM | 8 nM |  |  | < 1%
